Data published in ChEMBL document CHEMBL4266040, “Structure-Based Engineering of Irreversible Inhibitors against Histone Lysine Demethylase KDM5A” (J Med Chem, 2018).
Activity calls are given as the source filed them. No cut-off for these calls is given here.

Tests used:
[1] = target: T1, Lysine-specific demethylase 5A (Homo sapiens, UniProt P29375); experiment: Binding affinity to KDM5A ARID/PhD1 domain deletion mutant (1 to 588 residues) (unknown origin) by ITC assay
[2] = organism: Homo sapiens; experiment: Selectivity ratio of IC50 for KDM5A ARID/PhD1 domain deletion mutant (1 to 739 residues) (unknown origin) to IC50 for KDM6A (880 to 1401 residues) (unknown origin)
[3] = target: T1, Lysine-specific demethylase 5A; experiment: Inhibition of KDM5A ARID/PhD1 domain deletion mutant (1 to 739 residues) (unknown origin) using H3 ( 1 to 24 residues) K4me3 as substrate preincubated for 15 min followed by substrate addition measured after 15 mins by FDH-coupled demethylase assay
[4] = target: Lysine-specific demethylase 6A (Homo sapiens, UniProt O15550); experiment: Inhibition of KDM6A (880 to 1401 residues) (unknown origin) using H3 ( 21 to 44 residues) K27me3 as substrate preincubated for 15 min followed by substrate addition measured after 15 mins by FDH-coupled demethylase assay
[5] = target: T2, Lysine-specific demethylase 4A (Homo sapiens, UniProt O75164); experiment: Inhibition of KDM4A (1 to 350 residues) (unknown origin) using H3 ( 1 to 15 residues) K9me3 as substrate preincubated for 15 min followed by substrate addition measured after 15 mins by FDH-coupled demethylase assay
T2 sequence (O75164 whole entry): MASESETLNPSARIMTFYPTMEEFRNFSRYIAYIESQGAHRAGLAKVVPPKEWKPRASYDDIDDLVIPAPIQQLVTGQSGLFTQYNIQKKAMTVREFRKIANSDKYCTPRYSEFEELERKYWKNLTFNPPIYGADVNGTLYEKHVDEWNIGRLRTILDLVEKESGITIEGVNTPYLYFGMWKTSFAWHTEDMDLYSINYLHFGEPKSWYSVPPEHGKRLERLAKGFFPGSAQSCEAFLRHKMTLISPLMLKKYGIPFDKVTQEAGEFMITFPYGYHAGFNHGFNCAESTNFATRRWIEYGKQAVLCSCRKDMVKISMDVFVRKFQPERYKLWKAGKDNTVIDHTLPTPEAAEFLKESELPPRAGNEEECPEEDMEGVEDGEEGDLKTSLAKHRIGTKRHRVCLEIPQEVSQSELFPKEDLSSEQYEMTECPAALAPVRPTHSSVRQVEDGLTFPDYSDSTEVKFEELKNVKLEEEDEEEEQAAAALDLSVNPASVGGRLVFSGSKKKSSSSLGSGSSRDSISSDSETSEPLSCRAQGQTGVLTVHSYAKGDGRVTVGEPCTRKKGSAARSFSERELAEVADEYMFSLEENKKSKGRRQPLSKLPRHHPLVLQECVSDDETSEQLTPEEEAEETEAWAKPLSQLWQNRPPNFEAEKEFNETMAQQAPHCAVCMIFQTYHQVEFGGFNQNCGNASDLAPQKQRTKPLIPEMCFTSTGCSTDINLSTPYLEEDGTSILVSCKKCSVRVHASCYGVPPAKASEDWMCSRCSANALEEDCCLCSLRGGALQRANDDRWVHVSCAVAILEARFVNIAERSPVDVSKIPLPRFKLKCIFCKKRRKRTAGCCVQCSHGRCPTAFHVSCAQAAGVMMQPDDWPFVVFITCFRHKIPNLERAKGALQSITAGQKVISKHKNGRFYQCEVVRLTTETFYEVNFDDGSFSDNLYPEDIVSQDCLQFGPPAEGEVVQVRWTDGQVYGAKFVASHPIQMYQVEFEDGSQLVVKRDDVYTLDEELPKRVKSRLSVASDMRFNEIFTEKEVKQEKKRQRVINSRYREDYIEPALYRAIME

[6] = organism: Homo sapiens; experiment: Selectivity ratio of IC50 for KDM4A (1 to 350 residues) (unknown origin) to IC50 for KDM5A ARID/PhD1 domain deletion mutant (1 to 739 residues) (unknown origin)
[7] = target: T1, Lysine-specific demethylase 5A; experiment: Inhibition of KDM5A in human MCF7 cells assessed as effect on H3K27me3 methylation levels at 1 to 10 uM after 30 hrs by Western blot analysis; format: cell-based
Procedure, shortened: (§1)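 MCF7 breast cancer cells were exposed to compound, with a 0.1% DMSO control, for 30 or 48 h. Total cell lysates were then probed by Western blot with antibodies to histone methylation marks.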

[8] = target: T1, Lysine-specific demethylase 5A; experiment: Inhibition of KDM5A in human MCF7 cells assessed as effect on H3K4me3 methylation levels at 1 to 10 uM after 30 hrs by Western blot analysis; format: cell-based; procedure, shortened: as §1
[9] = target: T1, Lysine-specific demethylase 5A; experiment: Irreversible inhibition of KDM5A ARID/PhD1 domain deletion mutant (1 to 739 residues) (unknown origin) at 100 uM using alpha-KG measured after 4 times of buffer exchange by succinate-glo demethylase assay
Procedure, shortened: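 Enzyme–inhibitor complex preformed ([E] = 5 μM, initial [I] = 100 μM), then four buffer exchanges before Succinate-Glo activity measurement.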

[10] = target: T1, Lysine-specific demethylase 5A; experiment: Irreversible inhibition of KDM5A ARID/PhD1 domain deletion mutant (1 to 739 residues) (unknown origin) using 1000 uM alpha-KG by succinate-glo demethylase assay
Procedure, shortened: (§2)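 KDM5A(1−739)ΔAP (0.8 μM) preincubated 20 min with 2-fold serial dilutions of compound. Reaction started with αKG (10, 100 or 1000 μM) and H3(1−24)K4me3 (60 μM), 10 μM (NH4)2Fe(SO4)2, 100 μM ascorbate, 50 mM HEPES pH 8.0, 5% DMSO. Run 10 min at ambient temperature, n = 3; succinate read by Succinate-Glo luminescence.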

[11] = Effective permeability of the compound at pH 7.4 by PAMPA; format: ADME; settings: for Papp: read-out: Peff
Procedure, shortened: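 PAMPA with a lipid/dodecane artificial membrane and pH 7.4 buffer in donor and acceptor wells. Compounds diluted from 10 mM DMSO stock to 0.05 mM final, 0.5% DMSO. Donor stirred during a 30 min permeation at room temperature. Donor and acceptor concentrations read by UV. Permeability given in 10−6 cm s−1: >100 high, 10–100 moderate, <10 low.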

[12] = target: T2, Lysine-specific demethylase 4A; experiment: Irreversible inhibition of recombinant KDM4A (1 to 350 residues) (unknown origin) expressed in Escherichia coli using H3 (1 to 21 residues) K9me3 as substrate preincubated for 10 mins followed by substrate/alphaKG/(NH4)2Fe(SO4)2 addition measured after 1 hr by alphaLISA assay
Procedure, shortened: (§3)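 AlphaLISA using antibody to H3K4 (KDM5B) or H3K9 (KDM4A) methylation to detect demethylation of enzyme-specific histone peptides. Both enzymes are recombinant catalytic domains from E. coli, tested at the same enzyme concentration.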

[13] = Metabolic stability in human BT474 cell culture media assessed as parent compound remaining at 10 uM after 24 hrs by LC-MS/MS analysis; format: physicochemical; settings: read-out: Stability
[14] = Drug level in human BT474 cell culture media treated with isopropyl 2-((3-Aminophenyl)(2-(piperidin-1-yl)-ethoxy)methyl)thieno[3,2-b]pyridine-7-carboxylate at 10 uM after 24 hrs by LC-MS/MS analysis; format: physicochemical
[15] = organism: Homo sapiens; experiment: Selectivity ratio of IC50 for recombinant KDM4A (1 to 350 residues) (unknown origin) to IC50 for recombinant KDM5B ARID/PhD1 domain deletion (1 to 755 residues) (unknown origin); procedure, shortened: as §3
[16] = target: T1, Lysine-specific demethylase 5A; experiment: Irreversible inhibition of KDM5A ARID/PhD1 domain deletion mutant (1 to 739 residues) (unknown origin) using 100 uM alpha-KG by succinate-glo demethylase assay; procedure, shortened: as §2
[17] = target: T1, Lysine-specific demethylase 5A; experiment: Irreversible inhibition of KDM5A ARID/PhD1 domain deletion mutant (1 to 739 residues) (unknown origin) using alpha-KG by succinate-glo demethylase assay; procedure, shortened: as §2
[18] = target: T1, Lysine-specific demethylase 5A; experiment: Binding affinity to KDM5A ARID/PhD1 domain deletion mutant (1 to 588 residues) (unknown origin) assessed as covalent modification of enzyme at 0.5 mM after 30 mins by ESI-tandem-MS analysis
[19] = target: T1, Lysine-specific demethylase 5A; experiment: Irreversible inhibition of KDM5A ARID/PhD1 domain deletion mutant (1 to 739 residues) (unknown origin) using 10 uM alpha-KG by succinate-glo demethylase assay; procedure, shortened: as §2
[20] = target: T1, Lysine-specific demethylase 5A; experiment: Irreversible inhibition of KDM5A ARID/PhD1 domain deletion mutant (1 to 739 residues) (unknown origin) using alpha-KG measured immediately by succinate-glo demethylase assay
Procedure, shortened: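 Compound and KDM5A(1−739)ΔAP either without preincubation or preincubated 20 min before αKG addition; activity read by Succinate-Glo.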

[21] = target: T1, Lysine-specific demethylase 5A; experiment: Irreversible inhibition of KDM5A ARID/PhD1 domain deletion mutant (1 to 739 residues) (unknown origin) assessed as Kinact to Ki ratio
Procedure, shortened: (§4)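 KDM5A (0.8 μM) preincubated with five inhibitor concentrations (0.01–5 μM). At each time point, mixture added to H3 peptide (60 μM) and αKG (100 μM) and stopped after 7 min. Log % remaining activity plotted against preincubation time; negative slopes fitted by nonlinear regression against [I] to give kinact and KI.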

[22] = target: T1, Lysine-specific demethylase 5A; experiment: Irreversible inhibition of 0.4 uM KDM5A ARID/PhD1 domain deletion mutant (1 to 739 residues) (unknown origin) using 100 uM alpha-KG by succinate-glo demethylase assay
Procedure, shortened: (§5)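 Succinate-Glo run with KDM5A(1−739)ΔAP at varied enzyme concentration and 100 μM αKG. H3(1−24)K4me3 60 μM, Fe(II) 10 μM, ascorbate 100 μM, HEPES pH 8.0, 5% DMSO.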

[23] = target: T1, Lysine-specific demethylase 5A; experiment: Irreversible inhibition of KDM5A ARID/PhD1 domain deletion mutant (1 to 739 residues) (unknown origin); procedure, shortened: as §4
[24] = target: T1, Lysine-specific demethylase 5A; experiment: Irreversible inhibition of 1.6 uM KDM5A ARID/PhD1 domain deletion mutant (1 to 739 residues) (unknown origin) using 100 uM alpha-KG by succinate-glo demethylase assay; procedure, shortened: as §5
[25] = target: T1, Lysine-specific demethylase 5A; experiment: Irreversible inhibition of 0.8 uM KDM5A ARID/PhD1 domain deletion mutant (1 to 739 residues) (unknown origin) using 100 uM alpha-KG by succinate-glo demethylase assay; procedure, shortened: as §5
[26] = target: T1, Lysine-specific demethylase 5A; experiment: Irreversible inhibition of KDM5A ARID/PhD1 domain deletion mutant (1 to 739 residues) (unknown origin) using alpha-KG as substrate by succinate-glo demethylase assay; settings: TDE = time-dependent effect; procedure, shortened: as §2
[27] = system: BT-474; experiment: Growth inhibition of human BT474 cells at 0.11 to 3.5 uM measured every 4 hrs for 300 hrs by IncuCyte live cell imaging method; format: functional, cell-based
Procedure, shortened: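 BT474 cells grown with compound; percent confluence tracked by IncuCyte live-cell imaging every 4 h over 300 h.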

Sequence of Lysine-specific demethylase 6A (O15550 whole entry, the tested form may be a part): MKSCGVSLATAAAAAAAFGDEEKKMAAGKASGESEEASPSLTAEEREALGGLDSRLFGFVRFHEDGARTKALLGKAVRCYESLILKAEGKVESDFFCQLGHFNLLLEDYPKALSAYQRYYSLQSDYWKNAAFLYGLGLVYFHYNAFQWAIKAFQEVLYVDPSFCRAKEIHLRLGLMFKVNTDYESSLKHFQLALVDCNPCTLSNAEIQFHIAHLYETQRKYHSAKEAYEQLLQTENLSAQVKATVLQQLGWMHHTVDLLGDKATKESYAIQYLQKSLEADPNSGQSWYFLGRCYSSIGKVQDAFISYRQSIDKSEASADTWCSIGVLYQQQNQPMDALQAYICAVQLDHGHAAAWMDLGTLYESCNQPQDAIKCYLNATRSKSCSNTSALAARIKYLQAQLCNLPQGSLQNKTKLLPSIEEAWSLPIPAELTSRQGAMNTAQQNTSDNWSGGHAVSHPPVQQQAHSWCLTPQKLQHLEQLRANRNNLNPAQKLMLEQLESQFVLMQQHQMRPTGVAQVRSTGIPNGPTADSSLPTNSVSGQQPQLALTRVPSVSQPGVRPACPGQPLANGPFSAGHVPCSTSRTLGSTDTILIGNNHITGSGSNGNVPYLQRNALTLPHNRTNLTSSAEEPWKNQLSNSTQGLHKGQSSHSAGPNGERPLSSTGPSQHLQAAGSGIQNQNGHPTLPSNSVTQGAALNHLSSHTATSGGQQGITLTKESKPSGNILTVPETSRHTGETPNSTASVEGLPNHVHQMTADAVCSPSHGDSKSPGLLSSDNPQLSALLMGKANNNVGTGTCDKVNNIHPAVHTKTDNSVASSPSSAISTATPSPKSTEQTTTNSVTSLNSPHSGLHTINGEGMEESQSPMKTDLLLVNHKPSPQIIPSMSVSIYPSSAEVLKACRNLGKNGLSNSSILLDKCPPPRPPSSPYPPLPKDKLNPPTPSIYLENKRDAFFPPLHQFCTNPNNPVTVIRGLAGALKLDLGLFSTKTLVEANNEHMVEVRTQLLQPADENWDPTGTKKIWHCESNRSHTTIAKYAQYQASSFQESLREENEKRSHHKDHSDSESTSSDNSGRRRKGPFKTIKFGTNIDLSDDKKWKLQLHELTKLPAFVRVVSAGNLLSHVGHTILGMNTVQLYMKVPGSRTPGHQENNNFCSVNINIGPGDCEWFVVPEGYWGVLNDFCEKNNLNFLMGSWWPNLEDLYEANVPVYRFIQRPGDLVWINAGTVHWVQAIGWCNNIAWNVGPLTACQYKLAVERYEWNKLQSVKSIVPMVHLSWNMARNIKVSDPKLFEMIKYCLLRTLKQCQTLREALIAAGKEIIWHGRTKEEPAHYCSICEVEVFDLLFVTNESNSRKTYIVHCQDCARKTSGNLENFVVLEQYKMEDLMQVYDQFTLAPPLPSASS
T1 sequence (P29375 whole entry, the tested form may be a part): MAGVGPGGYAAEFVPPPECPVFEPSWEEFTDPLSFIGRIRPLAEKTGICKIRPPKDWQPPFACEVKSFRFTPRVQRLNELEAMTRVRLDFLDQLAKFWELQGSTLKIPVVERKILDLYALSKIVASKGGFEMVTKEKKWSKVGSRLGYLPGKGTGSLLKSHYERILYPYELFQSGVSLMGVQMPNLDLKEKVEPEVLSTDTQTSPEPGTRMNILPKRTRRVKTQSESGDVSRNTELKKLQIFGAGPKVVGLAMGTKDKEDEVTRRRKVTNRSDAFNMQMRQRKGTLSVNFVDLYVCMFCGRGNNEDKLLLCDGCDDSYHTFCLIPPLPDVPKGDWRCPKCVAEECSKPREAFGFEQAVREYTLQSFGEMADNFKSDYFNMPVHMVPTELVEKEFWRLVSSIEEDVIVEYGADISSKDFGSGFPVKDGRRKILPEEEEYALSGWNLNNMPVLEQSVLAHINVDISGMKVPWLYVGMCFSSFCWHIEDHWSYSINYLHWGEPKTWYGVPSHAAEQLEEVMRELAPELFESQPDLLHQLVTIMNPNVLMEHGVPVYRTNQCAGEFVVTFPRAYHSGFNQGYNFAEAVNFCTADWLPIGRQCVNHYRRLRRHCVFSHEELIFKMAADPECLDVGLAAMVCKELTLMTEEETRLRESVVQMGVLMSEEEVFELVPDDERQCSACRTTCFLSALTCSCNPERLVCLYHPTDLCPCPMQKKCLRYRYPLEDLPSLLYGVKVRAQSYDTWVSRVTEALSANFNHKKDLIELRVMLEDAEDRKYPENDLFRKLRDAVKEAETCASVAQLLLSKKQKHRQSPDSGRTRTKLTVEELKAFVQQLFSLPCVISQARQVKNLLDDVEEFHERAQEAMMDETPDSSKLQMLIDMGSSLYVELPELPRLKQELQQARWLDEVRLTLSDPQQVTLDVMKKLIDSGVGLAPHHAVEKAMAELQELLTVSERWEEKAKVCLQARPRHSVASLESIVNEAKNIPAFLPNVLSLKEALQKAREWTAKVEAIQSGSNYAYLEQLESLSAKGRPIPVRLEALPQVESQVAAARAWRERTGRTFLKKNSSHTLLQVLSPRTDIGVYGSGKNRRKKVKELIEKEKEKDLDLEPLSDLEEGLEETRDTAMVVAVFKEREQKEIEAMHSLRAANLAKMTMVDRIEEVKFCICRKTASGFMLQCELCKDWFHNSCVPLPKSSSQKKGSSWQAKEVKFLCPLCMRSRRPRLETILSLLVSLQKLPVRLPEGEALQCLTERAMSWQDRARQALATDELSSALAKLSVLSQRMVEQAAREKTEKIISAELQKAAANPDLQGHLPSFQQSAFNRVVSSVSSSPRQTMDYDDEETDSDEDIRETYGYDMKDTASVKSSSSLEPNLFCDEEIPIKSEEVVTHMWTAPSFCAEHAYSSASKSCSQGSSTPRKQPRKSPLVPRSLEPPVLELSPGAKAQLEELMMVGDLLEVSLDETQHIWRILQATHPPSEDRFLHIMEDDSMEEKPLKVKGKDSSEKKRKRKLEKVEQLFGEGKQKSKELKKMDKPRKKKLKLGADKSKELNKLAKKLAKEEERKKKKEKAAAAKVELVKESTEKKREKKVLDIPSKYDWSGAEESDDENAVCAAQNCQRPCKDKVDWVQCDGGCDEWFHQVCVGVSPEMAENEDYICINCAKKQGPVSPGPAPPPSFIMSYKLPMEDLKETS

Structure (SMILES)	Kd [1] [µM]	Ratio IC50 [2]	IC50 [3] [µM]	IC50 [4] [µM]	IC50 [5] [µM]	Ratio IC50 [6]	IC50 [12] [µM]	remaining at 24 h, 10 µM [13] [%]	Ratio IC50 [15]	other results
C=CC(=O)N1CCCN(c2cc(NCCC(=O)O)nc(-c3ccccn3)n2)CC1	6	1.5 to 1.8	71	39	230	3.2 to 3.6	–	–	–	–
CCOC(=O)CCNc1cc(N2CCc3ccccc3CC2)nc(-c2ccccn2)n1	–	–	–	–	–	–	–	–	–	inhibition [7]: Active; inhibition [8]: Active
Nc1cccc(C(OCCN2CCCCC2)c2cc3nccc(C(=O)O)c3s2)c1 (configuration not stated)	–	–	–	–	–	–	4.2	93	8.6	inhibition [9]: inactive; IC50 [10]: > 100 µM; Papp [11]: 52.7 ×10⁻⁶ cm/s; Drug metabolism [14]: Metabolite_Detected; IC50 [16]: 5.4 µM; IC50 [17]: 4.9 µM; Activity [18]: inactive; IC50 [19]: 0.7 µM; IC50 [20]: 5.5 µM
C=CS(=O)(=O)N1CCCN(c2cc(NCCC(=O)O)nc(-c3ccccn3)n2)CC1	9	1.5 to 1.8	83	55	290	3.2 to 3.6	–	–	–	–
O=C(O)CCNc1cc(N2CCc3ccccc3CC2)nc(-c2ccccn2)n1	12	1.5 to 1.8	110	69	400	3.2 to 3.6	–	–	–	–
CN(C)C/C=C/C(=O)Nc1cccc(C(OCCN2CCCCC2)c2cc3nccc(C(=O)O)c3s2)c1 (configuration not stated)	–	–	–	–	–	–	5.3	60	24	inhibition [9]: Active; Ratio [21]: 8 ×10³ /M/s; IC50 [10]: 0.18 µM; Papp [11]: < 1 ×10⁻⁶ cm/s; IC50 [22]: 0.06 µM; Ki [23]: 0.41 µM; Kinact [23]: 0.198 min⁻¹; IC50 [24]: 0.36 µM; IC50 [16]: 0.11 µM; IC50 [17]: 1.24 µM; IC50 [25]: 0.18 µM; Activity [18]: Active; IC50 [19]: 0.1 µM; inhibition [26]: Tde; IC50 [20]: 0.11 µM
CN1CCCC1CCOC(c1cc2nccc(C(=O)O)c2[nH]1)c1ccccc1Cl (configuration not stated)	0.15	–	–	–	–	–	–	–	–	–
CC(C)OC(=O)c1ccnc2cc(C(OCCN3CCCCC3)c3cccc(N)c3)sc12 (configuration not stated)	–	–	–	–	–	–	–	75	–	growth inhibition (GI) [27]: Active; Peff [11]: 1018 ×10⁻⁶ cm/s
CN1CCCC1CCOC(c1cc2nccc(C(=O)O)c2s1)c1ccccc1Cl (configuration not stated)	0.26	–	–	–	–	–	2.2	–	7	–
